{"source": "ChEMBL document CHEMBL1221396", "about": "“Resveratrol oligomers from Vatica albiramis” (J Nat Prod, 2010)", "key": {"[1]": {"system": "HFF", "experiment": "Antiinflammatory activity in human foreskin fibroblast assessed as inhibition of IL-1-beta-induced MMP1 production at 1 uM treated for 24 hrs before IL1-beta challenge measured after 24 hrs by Western blot analysis", "assay_type": "functional, cell-based", "summary_of_the_method": "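Fibroblasts were grown in DMEM with 10% FBS at 37 °C under 5% CO2, seeded at 2 × 10⁵ cells/mL, grown to confluence, and treated for 24 h. Secreted MMP-1 was measured by western blot. Blots were blocked in TBS with 5% skim milk and 0.05% Tween-20 for 1 h at room temperature, incubated with primary antibody overnight at 4 °C, then with HRP secondary antibody for 1 h at room temperature.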"}, "[2]": {"system": "HFF", "experiment": "Cytotoxicity against human foreskin fibroblast at 1 uM", "assay_type": "cell-based"}}, "note": "Activity calls are given as the source filed them. No cut-off for these calls is given here."}
{"smiles": "Oc1ccc([C@@H]2c3c(O)cc(O)cc3[C@@H]3c4c(cc(O)cc4[C@H]2[C@@H]2c4cc(O)cc5c4[C@@H](c4cc(O)cc(O)c4[C@H]2c2ccc(O)cc2)[C@H](c2ccc(O)cc2)O5)O[C@H]3c2ccc(O)cc2)cc1", "values": [{"measurement": "inhibition", "setting": "[1]", "value": "Active"}, {"measurement": "Activity", "setting": "[2]", "value": "Non-toxic"}]}
{"smiles": "OC[C@H]1O[C@@H](Oc2cc(O)cc([C@@H]3c4c(/C=C/c5ccc(O)cc5)cc(O[C@@H]5O[C@H](CO)[C@@H](O)[C@H](O)[C@H]5O)cc4O[C@H]3c3ccc(O)cc3)c2)[C@H](O)[C@@H](O)[C@@H]1O", "values": [{"measurement": "inhibition", "setting": "[1]", "value": "inactive"}]}
{"smiles": "Oc1ccc(/C=C/c2cc(O)cc3c2[C@@H](c2cc(O)cc(O)c2)[C@H](c2ccc(O)cc2)O3)cc1", "values": [{"measurement": "inhibition", "setting": "[1]", "value": "inactive"}]}
{"smiles": "Oc1ccc(/C=C\\c2cc(O)cc3c2[C@@H](c2cc(O)cc(O)c2)[C@H](c2ccc(O)cc2)O3)cc1", "values": [{"measurement": "inhibition", "setting": "[1]", "value": "inactive"}]}
{"smiles": "Oc1ccc([C@H]2c3c(O)cc(O)cc3[C@@H]3c4c(cc(O)cc4[C@H]2O)O[C@H]3c2ccc(O)cc2)cc1", "values": [{"measurement": "inhibition", "setting": "[1]", "value": "inactive"}]}
{"smiles": "Oc1ccc([C@H]2c3c(O)cc4c(c3[C@@H]3[C@@H](c5ccc(O)cc5)c5c(O)cc6c(c5[C@H]23)[C@@H](c2cc(O)cc(O)c2)[C@H](c2ccc(O)cc2)O6)[C@@H](c2cc(O)cc(O)c2)[C@H](c2ccc(O)cc2)O4)cc1", "note": "[STENOPHYLLOL C]", "values": [{"measurement": "inhibition", "setting": "[1]", "value": "Active"}, {"measurement": "Activity", "setting": "[2]", "value": "Non-toxic"}]}
{"smiles": "OC[C@H]1O[C@@H](Oc2cc3c4c(c2)[C@@H]([C@@H]2c5cc(O)cc6c5[C@@H](c5cc(O)cc(O)c5[C@H]2c2ccc(O)cc2)[C@H](c2ccc(O)cc2)O6)[C@H](c2ccc(O)cc2)c2c(O)cc(O)cc2[C@H]4[C@H](c2ccc(O)cc2)O3)[C@H](O)[C@@H](O)[C@@H]1O", "note": "[VATALBINOSIDE A]", "values": [{"measurement": "inhibition", "setting": "[1]", "value": "Active"}, {"measurement": "Activity", "setting": "[2]", "value": "Non-toxic"}]}
{"smiles": "Oc1ccc([C@@H]2c3c(O)cc(O)cc3[C@@H]3c4c(cc(O)cc4[C@H]2[C@@H]2c4cc(O)c([C@@H](c5ccc(O)cc5)[C@@H]5c6c(c(O)cc7c6[C@@H](c6cc(O)cc(O)c6)[C@H](c6ccc(O)cc6)O7)[C@H](c6cc(O)cc7c6[C@H](c6cc(O)cc(O)c6)[C@@H](c6ccc(O)cc6)O7)[C@H]5c5ccc(O)cc5)c5c4[C@@H](c4cc(O)cc(O)c4[C@H]2c2ccc(O)cc2)[C@H](c2ccc(O)cc2)O5)O[C@H]3c2ccc(O)cc2)cc1", "note": "[VATERIAPHENOL A]", "values": [{"measurement": "inhibition", "setting": "[1]", "value": "Active"}, {"measurement": "Activity", "setting": "[2]", "value": "Non-toxic"}]}
{"smiles": "Oc1ccc([C@@H]2c3c(O)cc4c(c3[C@@H]3c5c(O)cc6c(c5[C@H]2[C@H]3c2ccc(O)cc2)[C@@H](c2cc(O)cc(O)c2)[C@H](c2ccc(O)cc2)O6)[C@@H](c2cc(O)cc(O)c2)[C@H](c2ccc(O)cc2)O4)cc1", "note": "[VATICANOL C]", "values": [{"measurement": "inhibition", "setting": "[1]", "value": "Active"}, {"measurement": "Activity", "setting": "[2]", "value": "Non-toxic"}]}
{"smiles": "Oc1ccc([C@@H]2c3c(O)cc(O)cc3[C@@H]3c4c(cc(O)c5c4[C@@H]2[C@H](c2ccc(O)cc2)[C@H]5c2cc(O)cc4c2[C@@H](c2cc(O)cc(O)c2)[C@H](c2ccc(O)cc2)O4)O[C@H]3c2ccc(O)cc2)cc1", "note": "[Vaticanol B]", "values": [{"measurement": "inhibition", "setting": "[1]", "value": "Active"}, {"measurement": "Activity", "setting": "[2]", "value": "Non-toxic"}]}
